VIM-2 inh: VIM-2 metallo-beta-lactamase inhibitors, primary screen, biochemical, epi-absorbance readout, Pseudomonas aeruginosa enzyme; purified VIM-2, nitrocefin hydrolysis, epi-absorbance fluorescence; inhibition, % at 5.6 µM; hit rate 0.89% among 290,000; AID 1527, 2009;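 active = inhibition above the mean of all tested compounds plus 3 SD, cutoff set per screening run, cut at about 7.5% in these data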;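 also: red hydrolysis product quenches plate fluorescence so inhibitors raise well fluorescence; 0% = enzyme with DMSO and 100% = DMSO without enzyme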
UBC9 SUMO inh: inhibitors of in vitro SUMOylation cascade, primary screen, biochemical, HTRF, uHTS | HTRF SUMOylation assay, SAE1/SAE2 + UBC9 | inhibition, % at 35 µM | hit rate 0.36% among 290,000; in the data active = inhibition above about 50%, passing the limit was not always enough
Target sequence (P63279 whole entry, looked up): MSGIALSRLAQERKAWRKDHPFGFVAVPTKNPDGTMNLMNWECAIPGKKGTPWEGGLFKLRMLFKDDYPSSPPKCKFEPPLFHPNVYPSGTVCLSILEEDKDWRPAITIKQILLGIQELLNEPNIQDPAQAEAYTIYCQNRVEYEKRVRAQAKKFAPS
SUMO Mot1 rescue: yeast Mot1-301 growth rescue at high temperature, primary screen, SUMOylation pathway inhibitor project, S. cerevisiae, ATP luminescence, 38.5C. S. cerevisiae Mot1-301 growth rescue; percent above DMSO median, 100 means doubled. growth rescue, % at 18.8 µM. hit rate 1% among 320,000;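 active = every valid replicate shows activation above 250% relative to neutral control wells; inactive = the rest, any valid replicate at or below 250%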;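 also: OY570 slx delta 5 strain wells were the positive control but not used for scaling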
FID counter: compounds displacing fluorescent DNA intercalator, primary screen, artefact control for HCV NS3 helicase inhibitor project, biochemical, FID fluorescence. AID 1845, 2009. DNA fluorescent intercalator displacement. inhibition, % at 7.9 µM. hit rate 0.17% among 290,000; in the data active = inhibition above about 37%;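 also: 0% = vehicle and 100% = reference compound; higher means more ethidium bromide displaced from hairpin DNA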
NALP1 yeast inh: NALP1 inflammasome inhibitors in reconstituted yeast, colorimetric, S. cerevisiae, triplicate retest | S. cerevisiae NALP1/ASC/caspase-1 growth, X-gal OD620, 72 h | inhibition, % at 10 µM | hit rate 0.61% among 280,000; in the data active = inhibition mostly above about 24%, no sharp cut-off; inactive = mostly below about 32%
IMP-1 inhibitor: IMP-1 metallo-beta-lactamase inhibitors, primary screen, biochemical, epi-absorbance readout, Pseudomonas aeruginosa enzyme; metallo-beta-lactamase IMP-1 (Pseudomonas aeruginosa); purified IMP-1, nitrocefin hydrolysis, epi-absorbance fluorescence; inhibition, % at 5.6 µM; hit rate 0.45% among 290,000; AID 1556, 2009;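 active = inhibition above the mean plus 3 SD of all compounds in the same screening run, cut at about 4.5% in these data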;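 also: 0% = IMP-1 with DMSO and 100% = DMSO wells lacking enzyme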
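System: Purified IMP-1 | Read-out basis: Percent enzyme inhibition | Controls: IMP-1 with DMSO as 0%, enzyme-free DMSO as 100% | Replicates: One well per compound | Doses: 5.6 µM nominal single concentration | Detection: Epi-absorbance fluorescence, 480 nm excitation, 530 nm emission | Incubation: 25 °C, 15 min preincubation, 25 min reaction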
Numbers without * were called inactive; / = not tested or not shown; + = active, no number. Only some compounds are listed: those with a hit (about 2.9% of all), similar ones and a draw of the others.

SMILES | VIM-2 inh | UBC9 SUMO inh | SUMO Mot1 rescue | FID counter | NALP1 yeast inh | IMP-1 inhibitor
Cc1nc2ccccc2c(=O)n1/N=C/c1cn[nH]c1-c1ccccc1 | -1 | 24 | -31 | -4 | 41* | -3
Cc1cccc(NC(=S)N(CCCN(C)C)Cc2cc3cc4c(cc3[nH]c2=O)OCO4)c1 | 0 | 8 | 27 | 38* | -6 | -2
CC1(C)CC(=O)C2=C(C1)C(c1cn(-c3ccccc3)nc1-c1ccccc1)C(C#N)=C(N)O2 (stereo not drawn) | 0 | -2 | -13 | -11 | 43* | -3
O=c1[nH]c2cc3c(cc2cc1C(c1nnnn1Cc1ccccc1)N1CCN2CCCC2C1)OCCO3 (stereo not drawn) | -2 | 9 | / | 14 | 29* | -4
COc1ccc(S(=O)(=O)N2CCN(C(=O)c3ccco3)CC2)cc1C(C)(C)C | -1 | -4 | 67 | -32 | 14 | -3
Cc1ccc(-c2nc3c(c(SCC(=O)N4CCOCC4)n2)Cc2c(CO)cnc(C)c2O3)cc1 | 3 | 18 | -7 | -43 | 1 | 8.9*
CCOC(=O)C1CCN(S(=O)(=O)c2ccc3[nH]c(=O)oc3c2)CC1 | -4 | -11 | -2 | 0 | 40* | -3
COc1ccc(CC(=O)OCC(=O)Nc2cccc(Cl)c2)cc1 | -2 | -5 | 37 | -7 | 13 | -3
CCOC(=O)N1CCN(Cc2nnc(-c3cccc(Br)c3)o2)CC1 | 2 | -2 | 77 | -31 | -5 | -1
O=C1N/C(=N/N=C/c2ccccc2O)SC1Cc1ccc(F)cc1 (stereo not drawn) | -4 | 61* | -5 | -1 | / | -3
CC(NC(=O)Cc1ccccc1)c1nc2ccccc2[nH]1 (stereo not drawn) | -3 | -5 | -4 | -3 | / | -3
Cc1ccc(NC(=O)CS(=O)CC(=O)Nc2ccccc2-c2ccc(C)o2)cc1 (stereo not drawn) | 9.1* | 23 | -10 | -2 | 12 | 3
Cc1cccc(N2CCN(C(=O)CCN3C(=S)NC(C)(C)CC3C)CC2)c1C (stereo not drawn) | -1 | -11 | 614* | -18 | -6 | -2
Cc1ccccc1N=C(NOCc1ccc(Cl)cc1Cl)c1nonc1N | -2 | -41 | 17 | -1 | 40* | 2
O=C1/C(=C/c2cccs2)SC(=S)N1NS(=O)(=O)c1ccccc1 | 0 | 25 | 37 | -20 | 1 | 9.0*
COC(=O)c1c(C(=O)OC)c(-c2ccc(F)cc2)n2c1CSC2 | 0 | 4 | 1 | -22 | 2 | -3
CCOc1cc(-c2nc(-c3ccc(C)nc3OCC)no2)cc(OCC)c1OCC | -2 | 8 | -14 | -1 | 26 | -3
CCC1=NNc2cccc3c(OC)ccc1c23 | 0 | 59* | / | 2 | -6 | -4
CN1CCc2cccc3c2[C@@H]1Cc1ccc(O)c(O)c1-3 | 2 | 1 | 146 | 13 | 86* | -3
COc1ccc(C(C(=O)NC(C)C)N(C(=O)CCC(=O)Nc2nccs2)c2ccccc2F)cc1 (stereo not drawn) | -3 | 16 | -5 | -38 | 33* | -3
CCOC(=O)N1CCN(CC(O)COc2ccccc2C(C)CC)CC1 (stereo not drawn) | -1 | 20 | 790 | -2 | 26* | -2
COc1cc(/C=N/Nc2ncnc3sc4c(c23)CCC4)ccc1O | 10* | -17 | / | -9 | / | -1
Cc1cc(OC(C(=O)O)c2ccccc2)c2c(C)c(Cc3ccccc3)c(=O)oc2c1 (stereo not drawn) | -1 | 51* | 39 | -13 | / | 0
CCOc1ccc(CCNC(=O)C2CCN(c3nnc(-n4cccc4)s3)CC2)cc1OCC | -2 | -6 | -9 | -33 | 0 | -6
CCCC(=O)Nc1ccc2oc(-c3cncc(Br)c3)nc2c1 | 1 | 52* | 3 | -1 | 14 | -2
SMILES | VIM-2 inh | UBC9 SUMO inh | SUMO Mot1 rescue | FID counter | NALP1 yeast inh | IMP-1 inhibitor
O=C(O)c1cc(-c2ccc(/C=C3\NC(=O)N(c4ccc(Cl)cc4)C3=O)o2)ccc1Cl | -4 | 43 | -22 | -15 | 15 | -3
CC1CC(C)CN(CC(=O)NC(c2ccccc2)c2ccccc2)C1 (stereo not drawn) | -1 | -25 | -1 | 37* | -13 | -3
CCCCN(C(=O)CSCC(=O)Nc1cccc(C)c1)c1c(N)n(CCCC)c(=O)[nH]c1=O | / | / | 19 | / | / | /
CCCCS(=O)(=O)/C=C\C=C/S(=O)(=O)CCCC | 0 | 2 | 156 | -9 | 126* | -2
O=C(O)c1ccc2nc(-c3ccccc3)c(-c3ccccc3)nc2c1 | 1 | 21 | 5 | -39 | -4 | 0
CC1CCCCC1NC(=O)CSc1nncn1N (stereo not drawn) | -5 | 6 | -4 | 16 | -1 | -4
CC(C)(C)NC(=O)CCN(/N=C/c1ccccc1F)C1=NS(=O)(=O)c2ccccc21 | 1 | -16 | 312* | -24 | 10 | -3
O=C(c1ccco1)N1N=C(c2cccs2)CC1c1cc([N+](=O)[O-])ccc1O (stereo not drawn) | -1 | 17 | 370 | -19 | -5 | -3
CCCN(C(=O)CCc1ccc(OC)cc1)c1c(N)n(Cc2ccccc2)c(=O)[nH]c1=O | / | / | -26 | / | / | /
CCOCCCNC(=S)N(CCN(C)C)Cc1cc2cc3c(cc2[nH]c1=O)OCCO3 | -2 | 4 | -13 | 12 | 6 | -4
O=C(NCc1ccco1)/C(=C/c1cccnc1)NC(=O)c1ccco1 | -2 | -13 | 5 | -2 | 8 | -2
Cc1cc(Nc2ccccc2)nc(NCc2ccccc2)n1 | 0 | -7 | 1 | 22 | 42 | -5
Cc1nc(SCc2nc3c([N+](=O)[O-])cccc3[nH]2)c2oc3ccccc3c2n1 | / | / | 11 | / | / | /
C=CCn1c(-c2cccs2)nc2ccccc21 | 3 | 19 | -1 | -12 | 25* | 0
O=C1c2ccccc2S(=O)(=O)N1Cc1nnc(-c2ccccc2Br)o1 | 4 | 8 | / | -7 | -5 | -1
COc1cc(/C=N/NS(=O)(=O)c2ccc3ccccc3c2)ccc1OCc1ccc(C(=O)O)cc1 | -2 | 7 | 21 | -24 | 8 | -2
O=C(Cc1ccc([N+](=O)[O-])cc1)Nc1cccc(C(=O)N2CCCC2)c1 | / | / | -7 | / | / | /
CC(=O)Nc1ccc(S(=O)(=O)Nc2nc3ccccc3nc2Nc2ccc3ccccc3c2)cc1 | -2 | 55* | 6 | 0 | 16 | 0
CCN(C(=O)COC(=O)CCc1ccccc1OC)c1c(N)n(Cc2ccccc2)c(=O)[nH]c1=O | / | / | 1 | / | / | /
CC(Sc1nnc(-c2ccco2)n1C)C(=O)N1C(C)CCCC1C (stereo not drawn) | -1 | 8 | -9 | -17 | 36* | -3
Cc1ccc2nc(/C(C#N)=C\c3ccc(N4CCOCC4)o3)[nH]c2c1 | -3 | 23 | 48 | -20 | 22 | -3
O=c1c2c3c(sc2ncn1/N=C/c1ccc([N+](=O)[O-])o1)CCCC3 | -1 | -8 | 290* | 8 | 10 | 0

Compound activity deposited in PubChem BioAssay by several laboratories.
